ChEMBL document CHEMBL5113395, “Azetidin-2-one-based small molecules as dual hHDAC6/HDAC8 inhibitors: Investigation of their mechanism of action and impact of dual inhibition profile on cell viability” (Eur J Med Chem, 2022)
The source made the active and inactive calls. The calls are words filed in the database; no cut-off is given here.

Columns and labels:
[1] = biological target: T1, Polyamine deacetylase HDAC10 (Homo sapiens, UniProt Q969S8); assay: Inhibition of recombinant human N-terminal FLAG tagged HDAC10 expressed in baculovirus infected Sf9 insect cells using fluorogenic substrate measured after 30 mins by fluorescence plate reader analysis
T1 sequence (Q969S8 whole entry): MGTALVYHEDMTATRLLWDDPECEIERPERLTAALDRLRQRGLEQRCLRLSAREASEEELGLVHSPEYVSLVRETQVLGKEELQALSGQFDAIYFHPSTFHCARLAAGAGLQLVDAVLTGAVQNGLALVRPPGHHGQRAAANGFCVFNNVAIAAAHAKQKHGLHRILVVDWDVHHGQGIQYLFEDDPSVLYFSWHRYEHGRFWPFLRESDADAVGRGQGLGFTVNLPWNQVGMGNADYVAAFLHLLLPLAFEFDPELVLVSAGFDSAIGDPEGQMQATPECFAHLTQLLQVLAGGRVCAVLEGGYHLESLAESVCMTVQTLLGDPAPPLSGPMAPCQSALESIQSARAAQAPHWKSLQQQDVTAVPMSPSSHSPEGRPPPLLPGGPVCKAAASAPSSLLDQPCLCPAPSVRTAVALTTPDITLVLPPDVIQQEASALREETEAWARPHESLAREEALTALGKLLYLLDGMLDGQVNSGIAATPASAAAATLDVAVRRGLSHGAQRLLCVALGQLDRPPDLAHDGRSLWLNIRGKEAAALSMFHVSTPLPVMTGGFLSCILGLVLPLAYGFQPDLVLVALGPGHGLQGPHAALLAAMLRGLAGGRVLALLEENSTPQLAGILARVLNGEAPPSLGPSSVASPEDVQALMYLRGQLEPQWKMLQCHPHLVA

Homo sapiens = organism: Homo sapiens; assay: Selectivity index, ratio of IC50 for inhibition of recombinant human full length C-terminal FLAG/His-tagged HDAC1 expressed in Sf9 insect cells to IC50 for inhibition of recombinant human full length N-terminal GST-tagged HDAC6 expressed in Sf9 cells
Method in brief: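 Human recombinant HDAC1 or HDAC6 in Tris-HCl pH 8.0 buffer (NaCl, KCl, MgCl2, 1 mg/mL BSA). Incubated with inhibitor dilutions in DMSO and fluorogenic ZMAL substrate (126 μM) at 37 °C for 90 min. Stopped with trichostatin A/trypsin, 30 min at 37 °C. Fluorescence read at ex 390/em 460 nm. IC50 from at least three determinations; ratio HDAC1/HDAC6 IC50.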

U-937 = assay: Antiproliferation activity against human U-937 cells assessed as reduction in cell viability at 5 to 50 uM measured after 48 hrs by CCK-8 assay; format: functional, cell-based; details: dose 5-50 µM
Method in brief: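 U937 cells were exposed in triplicate to 1, 5, 10 and 50 µM for 24 and 48 h. CCK-8 (WST-8) reagent was then added, with 3 h further incubation at 37 °C, and absorbance was read at 450 nm to give viability.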

[2] = Chemical stability of compound in PBS at pH 7.4 measured after 24 hrs by HPLC/UV/DAD analysis; format: physicochemical; details: read-out: Stability
Method in brief: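 DMSO stock (10 mM) was diluted to 250 µM (2.5% DMSO) in 50 mM PBS, pH 7.4, and kept 24 h at 25 °C with shaking. Peak area at 24 h versus T0 was measured by HPLC/UV/DAD at 254 nm, in triplicate. Stress tests used a methanol solution heated at 40 °C for 24 h, or 24 h under UV 254 nm.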

[3] = Chemical stability of compound in PBS at pH 7.4 incubated for 24 hrs at 40 degreeC by HPLC/UV/DAD analysis; format: physicochemical; details: read-out: Stability
[4] = Octanol-water partition coefficient, log P of the compound by HPLC analysis; format: physicochemical
Method in brief: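 Stock of 0.005 M in MeOH, diluted serially in MeOH to build a calibration curve. Compound partitioned between water and n-octanol. LogP taken from the n-octanol/water phase ratio against the calibration curve, quantified by the RP-18 HPLC method at 254 nm.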

[5] = Metabolic stability in human liver microsome assessed as apparent decay constant at 5 uM in presence of NADPH incubated up to 60 mins by HPLC analysis; format: ADME; details: microsomes, 1 h
Method in brief: (§1)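 Compound in MeCN was incubated at 5 µM and 37 °C in 100 mM phosphate buffer pH 7.4 with 0.5 mg/mL human or mouse liver microsomal protein. Reactions were started with an NADPH-regenerating system (2 mM NADPH, glucose-6-phosphate, G6PDH, MgCl2) and stopped with MeCN over 0–60 min. Remaining compound was measured by HPLC-UV at 254 nm, in triplicate, with first-order decay fitting.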

[6] = Metabolic stability in human liver microsome assessed as half life at 5 uM in presence of NADPH incubated up to 60 mins by HPLC analysis; format: ADME; details: liver microsomes; method in brief: as §1
[7] = Metabolic stability in human liver microsome assessed as intrinsic clearance at 5 uM measured per mg protein in presence of NADPH incubated up to 60 mins by HPLC analysis; format: ADME; details: microsomes, 1 h; method in brief: as §1
[8] = Metabolic stability in mouse liver microsome assessed as half life at 5 uM in presence of NADPH incubated up to 60 mins by HPLC analysis; format: ADME; details: liver microsomes; method in brief: as §1
[9] = Metabolic stability in mouse liver microsome assessed as intrinsic clearance at 5 uM measured per mg protein in presence of NADPH incubated up to 60 mins by HPLC analysis; format: ADME; details: microsomes, 1 h
Method in brief: (§2)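 Compound (in MeCN) at 5 μM incubated at 37 °C in 100 mM phosphate buffer pH 7.4 with 0.5 mg/mL liver microsomal protein (rat, mouse or human). CYP reactions started with NADPH-generating system (2 mM NADPH, glucose-6-phosphate, G6P dehydrogenase, MgCl2). Stopped with MeCN at intervals over 0–60 min. Remaining parent quantified by HPLC-UV at 254 nm. Ln % recovery vs time fitted to first-order decay. Triplicate incubations.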

[10] = Metabolic stability in rat liver microsome assessed as apparent decay constant at 5 uM in presence of NADPH incubated up to 60 mins by HPLC analysis; format: ADME; details: liver microsomes; method in brief: as §2
[11] = Metabolic stability in rat liver microsome assessed as half life at 5 uM in presence of NADPH incubated up to 60 mins by HPLC analysis; format: ADME; details: liver microsomes; method in brief: as §2
[12] = Metabolic stability in rat liver microsome assessed as intrinsic clearance at 5 uM measured per mg protein in presence of NADPH incubated up to 60 mins by HPLC analysis; format: ADME; details: microsomes, 1 h; method in brief: as §2
Danio rerio = assay: In vivo inhibition of HDAC8 in zebrafish AB embryos assessed as increase in acetylation level of alpha-tubulin at 20 to 75 uM measured after 24 hrs by Western blot analysis; format: functional, organism-based; details: dose 20-75 µM
[13] = Toxicity in zebrafish AB embryos at 25 to 75 uM measured after 24 hrs; details: Danio rerio, in vivo
[14] = Toxicity in zebrafish AB embryos assessed as tolerance at 25 to 75 uM measured after 24 hrs; details: Danio rerio, in vivo

Structure (SMILES)	IC50 [1] [µM]	Ratio IC50 (Homo sapiens)	Activity (U-937)	remaining at 24 h [2] [%]	remaining at 24 h [3] [%]	logP [4]	K [5] [min⁻¹]	half-life at 5 µM [6] [h]	CLH [7] [µL/min]	half-life at 5 µM [8] [h]	CLH [9] [µL/min]	k el at 1 h, 5 µM [10] [s⁻¹]	half-life at 5 µM [11] [h]	CLH [12] [µL/min]	Activity (Danio rerio)	Activity [13]	Activity [14]
O=C(NO)c1ccc(CC(=O)N2CCC(N3CC(c4ccccc4)(c4ccccc4)C3=O)CC2)cc1	5.1	106	Active	–	–	–	–	–	–	–	–	–	–	–	–	–	–
O=C(NO)c1ccc(CNC(=O)N2CCC(N3C(=O)[C@H](c4ccccc4)[C@H]3c3ccccc3)CC2)cc1 (racemic)	6.6	200	Active	73	100	2.75	0.0129	0.9	32.28	1.07	35.38	0.000135	1.43	8.43	Active	Non-Toxic	Non-Toxic
O=C(NO)c1ccc(CNC(=O)N2CCC(N3CC(c4ccccc4)(c4ccccc4)C3=O)CC2)cc1	6.5	1260	Active	75	94	2.78	0.0362	0.317	90.5	1.12	33.63	0.000118	1.63	7.39	Active	Non-Toxic	Non-Toxic
